Measurements reported in paper PMC4532391 (Biochemistry, 2015).
No end group written: not given here.

Columns and labels:
[1] = target: T1, αMI-domain (Homo sapiens, UniProt P11215); type: binding
[2] = system: αMβ2 on neutrophils; assay: Flow cytometry of the activation-dependent CBRM1/5 epitope on neutrophils; type: cell-based, human
How it was run: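 Human blood neutrophils, isolated sterilely, at 10^6 per 0.1 mL in HBSS/0.1% BSA. Exposed 5 min at 22 °C to LL-37 (0.5–10 μg/mL) or fMLP (200 nM). Then Alexa 488-conjugated activation-dependent mAb CBRM1/5, 30 min on ice. Epitope-positive cells counted by flow cytometry. Some samples pretreated with NIF (1 μg/mL) before LL-37 at 4 or 10 μg/mL.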

[3] = system: macrophages isolated from αMβ2-deficient mice; assay: Transwell migration of thioglycolate-elicited peritoneal macrophages; type: cell-based; settings: 90 min, LL-37 1 μg/mL, fMLP 100 nM
How it was run: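 Thioglycolate-elicited peritoneal monocyte/macrophages from wild-type and αMβ2-deficient mice, purified by anti-F4/80-PE selection. Placed in Transwell inserts with chemoattractant below: LL-37 1 μg/mL or fMLP 100 nM. Allowed to migrate 90 min.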

[4] = system: αMβ2-expressing HEK293 cells; assay: Transwell migration of αMβ2-expressing HEK293 cells; type: cell-based; settings: concentration-dependent, 16 h at 37 °C
How it was run: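 Transwell, 5 μm pores: 3 × 10^5 αMβ2-HEK293 cells in the upper chamber, LL-37 (0.1–2 μg/mL) below, 16 h at 37 °C. Cells on the filter underside are fixed with paraformaldehyde, hematoxylin-stained and counted (mean cells/view ± standard error, ≥3 experiments). Blocking: 15 min pretreatment with 20 μg/mL anti-αM 44a, anti-β2 IB4 or non-inhibitory OKM1, LL-37 at 0.5 μg/mL. Medium-alone control.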

[5] = system: U937 monocytic cells; assay: Chemotaxis of U937 cells towards an agarose drop on coverslips; type: cell-based, human; settings: agarose gel with 15 μg/mL LL-37; 2 h at 37 °C
How it was run: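 U937 cells on 22 × 22 mm coverslips. A 10 μL drop of 1% agarose in HBSS, with LL-37 at 15 μg/mL final, sits ~1.5 mm from one corner; a control agarose drop sits in the opposite corner; both polymerise 5 min. Coverslips are submerged in RPMI 1640/10% FBS. 5 × 10^4 cells are loaded centrally, then 2 h at 37 °C, 5% CO2. Migration photographed at 2 mm intervals (20× objective); blocking variant uses anti-αM mAb 44a.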

[6] = target: T1, αMI-domain; settings: covalently coupled to the cellulose membrane; cited from earlier work

T1 sequence (P11215 139-331): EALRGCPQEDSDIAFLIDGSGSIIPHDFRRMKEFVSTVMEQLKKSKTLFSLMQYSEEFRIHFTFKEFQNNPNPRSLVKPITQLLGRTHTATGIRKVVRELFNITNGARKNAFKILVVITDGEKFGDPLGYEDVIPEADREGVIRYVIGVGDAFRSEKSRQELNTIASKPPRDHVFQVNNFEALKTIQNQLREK

Row | Compound | IC50 [1] [µM] | also measured
1 | CC(C)C[C@H](NC(=O)[C@H](CC(C)C)NC(=O)[C@H](CCCNC(=N)N)NC(=O)[C@@H](N)CC(N)=O)C(=O)N[C@@H](CC(C)C)C(=O)N[C@H](C(=O)NCC(=O)O)[C@@H](C)O [NRLLLTG] | 110 ± 16 | 
2 | ARLPIWF [ARLPIWF] | 17 ± 3 | 
3 | GRLPMPW [GRLPMPW] | 36 ± 7 | 
4 | LLGDFFRKSKEKIGKEFKRIVQRIKDFLRNLVPRTES [LL-37] |  | number of cells expressing the activation epitope compared with fMLP ([2]; 10 μg/mL LL-37 versus fMLP 200 nM): slightly higher; expression of the CBRM1/5 activation epitope on neutrophils ([2]; LL-37 0.5–10 μg/mL, 5 min at 22 °C, mAb CBRM1/5-Alexa 488, FACS): induced expression of the CBRM1/5 epitope in a concentration-dependent manner; migration of macrophages from αMβ2-deficient mice [3]: did not induce migration; LL-37 concentrations at which migration occurred [4]: 0.1 to 2 µg/mL; chemotactic response of U937 cells [5]: induced a chemotactic response
5 | LQLRFPRFV [LQLRFPRFV] | 10.5 ± 1.6 | 
6 | QVLRIRKRA [QVLRIRKRA] | 8.4 ± 0.5 | 
7 | RKLRSLWRR [RKLRSLWRR] | 2.5 ± 0.2 | 
8 | SSVKKYRPKYCGS [CCN1-H2] |  | αMI-domain binding of the cellulose-coupled peptide [6]: bound the αMI-domain
9 | SVNKYRGTAGNA [SVNKYRGTAGNA] | 93 ± 11 | 
10 | TMKIIPFNRLTIG [P2-C] | 30 ± 2.5 | 
11 | YSMKKTTMKIIPFNRLTIG [P2] |  | αMI-domain binding of the cellulose-coupled peptide [6]: bound the αMI-domain
12 | fMLP |  | migration of macrophages from αMβ2-deficient mice [3]: migrated
